Experimental data: ChEMBL document CHEMBL4257476, “Design, synthesis and biological evaluation of novel 5-hydroxy-2-methyl-4H-pyran-4-one derivatives as antiglioma agents” (Medchemcomm, 2018)

Assays:
HT-1080 [1] = assay: Antiproliferative activity against human HT1080 cells by MTT assay; assay type: functional, cell-based
Outline: (§1)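 MTT viability: cells grown in DMEM with 10% FBS, 2 mM L-glutamine and penicillin/streptomycin at 37 °C, 5% CO2. Seeded 5000/well for 12 h. Compound diluted 1000× from DMSO stock (final DMSO <0.1%). MTT conversion to formazan for 4 h, absorbance at 562 nm. 4 replicate wells per concentration, at least three runs.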

U-87 MG [2] = assay: Antiproliferative activity against human U87 cells by MTT assay; assay type: functional, cell-based, U-87MG ATCC; outline: as §1
[3] = molecular target: Isocitrate dehydrogenase [NADP] cytoplasmic (Homo sapiens, UniProt O75874, R132H); assay: Inhibition of His-tagged recombinant human IDH1 R132H mutant expressed in Escherichia coli Rosetta (DE3) preincubated for 30 mins followed by NADPH/alpha-KG addition and measured after 1 hr
Outline: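 His-tagged mutant human IDH1 expressed from pET28a in E. coli Rosetta (DE3) with 1 mM IPTG, purified on Ni-NTA with imidazole step elution. Enzyme and compound preincubated 30 min at room temperature in 50 mM Tris, 200 mM NaCl, 5 mM β-mercaptoethanol, 2 mM MgSO4, 10% glycerol. MgCl2, NADPH and α-KG then added, 1 h at 37 °C; NADPH consumption read at 340 nm.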

[4] = tested on: Isocitrate dehydrogenase [NADP] cytoplasmic (Homo sapiens), O75874 [R132H]; assay: Inhibition of IDH1 […] cells assessed as decrease in D-2HG levels at 1 uM after 48 hrs by HPLC-MS analysis relative to control; assay type: cell-based
Outline: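 HT1080 cells (1×10^5/well, 6-well plates) attached overnight in DMEM with 10% dialyzed FBS. Treated 48 h with rising compound concentrations in 2 mL medium. Quantified by SIM at 147 Da from peak area against an authentic D-2HG standard curve.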

U-87 MG [5] = assay: Antimigratory activity in human U87 cells assessed as migration rate at 1 uM after 12 hrs by scratch assay (reference value: 51.3%); assay type: functional, U-87MG ATCC
U-87 MG [6] = assay: Antimigratory activity in human U87 cells assessed as migration rate at 1 uM after 24 hrs by scratch assay (reference value: 17.5%); assay type: functional, U-87MG ATCC
HT-1080 [7] = assay: Antimigratory activity in human HT1080 cells assessed as scratch area at 1 uM after 6 hrs (reference value: 58.7%); assay type: functional
HT-1080 [8] = assay: Antimigratory activity in human HT1080 cells assessed as scratch area at 1 uM after 12 hrs (reference value: 23.3%); assay type: functional
U-87 MG [9] = assay: Inhibition of colony formation of human U87 cells after 8 days by Giemsa-Wright staining-based assay; assay type: functional, cell-based; conditions: U-87MG ATCC
Outline: (§2)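 Colony formation: 200 cells/well in 6-well plates, 2 mL medium, treated 8 days with DMSO control or compound. Cells then washed three times with cold PBS, fixed in 95% cold MeOH for 15 min, and stained with Giemsa-Wright. Colonies counted by eye at least three times.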

U-87 MG [10] = assay: Inhibition of colony formation of human U87 cells at 0.5 uM after 8 days by Giemsa-Wright staining-based assay relative to control; assay type: functional, U-87MG ATCC; conditions: 192 h; outline: as §2
U-87 MG [11] = assay: Inhibition of colony formation of human U87 cells at 1 uM after 8 days by Giemsa-Wright staining-based assay relative to control; assay type: functional, U-87MG ATCC; conditions: 192 h; outline: as §2
HT-1080 [12] = assay: Inhibition of colony formation of human HT1080 cells at 0.5 uM after 8 days by Giemsa-Wright staining-based assay relative to control; assay type: functional; conditions: HT-1080, 192 h; outline: as §2
HT-1080 [13] = assay: Inhibition of colony formation of human HT1080 cells at 1 uM after 8 days by Giemsa-Wright staining-based assay relative to control; assay type: functional; conditions: HT-1080, 192 h; outline: as §2
HT-1080 [14] = assay: Antimigratory activity in human HT1080 cells assessed as scratch area at 10 uM after 6 hrs (reference value: 58.7%); assay type: functional
HT-1080 [15] = assay: Antimigratory activity in human HT1080 cells assessed as scratch area at 10 uM after 12 hrs (reference value: 23.3%); assay type: functional

Chain of Isocitrate dehydrogenase [NADP] cytoplasmic (O75874 2-414 R132H limits assumed): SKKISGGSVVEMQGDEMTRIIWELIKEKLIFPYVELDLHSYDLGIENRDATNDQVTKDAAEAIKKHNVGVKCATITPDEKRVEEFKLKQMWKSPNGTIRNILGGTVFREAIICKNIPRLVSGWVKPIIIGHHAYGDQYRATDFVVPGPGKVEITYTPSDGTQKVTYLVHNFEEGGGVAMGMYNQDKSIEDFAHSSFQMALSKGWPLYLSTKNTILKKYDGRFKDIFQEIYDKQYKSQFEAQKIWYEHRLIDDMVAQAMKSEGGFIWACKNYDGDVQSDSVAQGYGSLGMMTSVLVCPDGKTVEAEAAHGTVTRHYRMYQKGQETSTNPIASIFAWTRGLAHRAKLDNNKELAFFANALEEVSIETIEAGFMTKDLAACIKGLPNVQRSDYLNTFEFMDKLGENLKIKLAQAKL
Chain of Isocitrate dehydrogenase [NADP] cytoplasmic (Homo sapiens), O75874 [R132H] (O75874 whole entry R132H): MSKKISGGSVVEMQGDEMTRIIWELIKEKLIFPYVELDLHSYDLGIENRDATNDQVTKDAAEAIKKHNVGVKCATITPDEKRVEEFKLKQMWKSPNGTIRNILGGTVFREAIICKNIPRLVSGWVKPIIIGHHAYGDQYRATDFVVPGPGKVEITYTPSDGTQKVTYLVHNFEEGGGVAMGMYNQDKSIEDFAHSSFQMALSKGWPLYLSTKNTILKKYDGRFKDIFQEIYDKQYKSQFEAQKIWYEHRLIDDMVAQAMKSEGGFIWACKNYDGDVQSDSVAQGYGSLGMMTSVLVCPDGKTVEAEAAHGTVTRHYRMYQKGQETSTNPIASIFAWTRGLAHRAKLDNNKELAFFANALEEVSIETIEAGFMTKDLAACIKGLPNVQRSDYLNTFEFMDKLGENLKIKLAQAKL

SMILES | IC50 (HT-1080 [1]) | IC50 (U-87 MG [2]) | IC50 [3] | further results
Cc1cc(=O)c(O)c(Cc2ccccc2)o1 | > 50 µM | > 50 µM | > 50 µM | 
Cc1cc(=O)c(O)c(C(c2ccc(OCc3ccccc3)cc2)c2oc(C)cc(=O)c2O)o1 | 1.43 µM | 4.6 µM | 23.1 µM | inhibition [4]: 86.5%; Activity (U-87 MG [5]): 82.8%; Activity (U-87 MG [6]): 69.5%; Activity (HT-1080 [7]): 61%; Activity (HT-1080 [8]): 43.5%; inhibition (U-87 MG [9]): Dose-dependent effect; inhibition at 0.5 µM (U-87 MG [10]): 11.3%; inhibition at 1 µM (U-87 MG [11]): 96.8%; inhibition at 0.5 µM (HT-1080 [12]): 75%; inhibition at 1 µM (HT-1080 [13]): 99.5%
C=CCOc1ccc(C(c2oc(C)cc(=O)c2O)c2oc(C)cc(=O)c2O)cc1 | 28.3 µM | 30.9 µM | > 50 µM | 
Cc1cc(=O)c(O)c(Cc2ccc(OCc3ccccc3)cc2)o1 | > 50 µM | > 50 µM | > 50 µM | 
CCCOc1ccc(C(c2oc(C)cc(=O)c2O)c2oc(C)cc(=O)c2O)cc1 | 26.6 µM | 29.5 µM | > 50 µM | 
Cc1ccccc1C(C(=O)NC1CCCCC1)N(C(=O)Cn1ccnc1C)c1cccc(F)c1 (stereo not given) |  | 20.1 µM | 0.08 µM | inhibition [4]: 86.9%; Activity (U-87 MG [5]): 84%; Activity (U-87 MG [6]): 51%; Activity (HT-1080 [14]): 70%; Activity (HT-1080 [15]): 56%
Cc1cc(=O)c(O)c(C(c2ccc(OCc3ccc([N+](=O)[O-])cc3)cc2)c2oc(C)cc(=O)c2O)o1 | 3.06 µM | > 50 µM | > 50 µM | 
Cc1cc(=O)c(O)c(Cc2ccc(F)cc2)o1 | > 50 µM | > 50 µM | > 50 µM | 
COc1ccc(COc2ccc(C(c3oc(C)cc(=O)c3O)c3oc(C)cc(=O)c3O)cc2)cc1 | 2.6 µM | 5.2 µM | 32 µM | 
Cc1cc(=O)c(O)c(C(c2ccc(CCc3ccccc3)cc2)c2oc(C)cc(=O)c2O)o1 | > 50 µM | 27.2 µM | > 50 µM | 
Cc1cc(=O)c(O)c(Cc2ccc(Cl)cc2)o1 | > 50 µM | > 50 µM | > 50 µM | 
Cc1cc(=O)c(O)c(Cc2ccc(C(F)(F)F)cc2)o1 | 24.4 µM | > 50 µM | > 50 µM | 
